# Publication PMC2861480 (Molecular bioSystems, 2009)
# Assays:
# GSK3β = GSK3β (Homo sapiens, UniProt P49841); assay: Kinase profiling; assay type: biochemical, mammalian; details: 5 μM 3F8 in 1% DMSO; panel of 22 kinases
# zebrafish embryos = details: for CE (effective concentration to cause no-eyes phenotype): zebrafish embryos
# [1] = system: β-catenin–TCF activity in 293T cells; assay: In vitro β-catenin–TCF assay; assay type: cell-based; details: 4 μM 3F8 added to the medium, 18 h
# Summary of the method: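 293T cells in 24-well plates were transfected with 200 ng superTOPflash reporter plasmid plus 20 ng Renilla luciferase (RLTK) control plasmid. Test compound was added 24 h after transfection and left for 18 h. Cell extracts were assayed sequentially for firefly and Renilla luciferase in a dual-luciferase system, and firefly readings were normalized to Renilla.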
# Sequence of GSK3β (P49841 whole entry): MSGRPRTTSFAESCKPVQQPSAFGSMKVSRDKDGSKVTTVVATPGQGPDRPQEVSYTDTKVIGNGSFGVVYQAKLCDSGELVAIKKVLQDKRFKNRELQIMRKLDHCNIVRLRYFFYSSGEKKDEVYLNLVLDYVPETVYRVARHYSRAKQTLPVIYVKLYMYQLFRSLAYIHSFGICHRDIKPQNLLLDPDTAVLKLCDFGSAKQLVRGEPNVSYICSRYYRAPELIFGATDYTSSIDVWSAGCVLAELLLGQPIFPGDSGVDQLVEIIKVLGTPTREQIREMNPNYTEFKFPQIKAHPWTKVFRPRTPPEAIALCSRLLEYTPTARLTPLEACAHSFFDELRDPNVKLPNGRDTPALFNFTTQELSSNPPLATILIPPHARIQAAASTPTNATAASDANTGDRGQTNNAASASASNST
Compound,inhibition of GSK3β activity (GSK3β),"no-eyes embryos that developed a forebrain and eyes after removal of compound (zebrafish embryos; 2 days of treatment, washed out, scored by 5 dpf)",concentration giving no-eyes phenotype in all embryos (zebrafish embryos; treated at the 2-cell stage),"concentration required for effect on brain development (zebrafish embryos; treated at the 2-somite stage (after gastrulation), no effect at highest dose)",concentration required for no-eyes phenotype (zebrafish embryos; treated at the shield stage),CE (effective concentration to cause no-eyes phenotype) (zebrafish embryos),luciferase read out increase (superTOPflash) [1]
"CCc1nc2c(c3cc(OC)c(OC)cc13)C(=O)NC2=O [3F8, 5-ethyl-7,8-dimethoxy-1H-pyrrolo[3,4-c]-isoquinoline-1,3-(2H)-dione]",91%,22%,3.75 µM,> 75 µM,11.25 µM,7.5 µM,approximately 15 fold
"COC(=O)c1ccc[cH-]1.O=C1NC(=O)c2c1c1cccnc1c1[n-]c3c(Br)cc(O)cc3c21.[CH+]=O.[Ru] [GSK-3 inhibitor XV, reference compound]",,,,,,1 µM,
